# Test results: ChEMBL document CHEMBL1146016, “Synthesis and structure-activity relationships of 3,4-diaminocyclobut-3-ene-1,2-dione CXCR2 antagonists” (Bioorg Med Chem Lett, 2006)
# Tests used:
# [1] = target: T1, C-X-C chemokine receptor type 2 (Homo sapiens, UniProt P25025); assay: Displacement of [125I]IL8 from human CXCR2 expressed in CHO cells; assay type: cell-based
# T1 sequence (P25025 whole entry): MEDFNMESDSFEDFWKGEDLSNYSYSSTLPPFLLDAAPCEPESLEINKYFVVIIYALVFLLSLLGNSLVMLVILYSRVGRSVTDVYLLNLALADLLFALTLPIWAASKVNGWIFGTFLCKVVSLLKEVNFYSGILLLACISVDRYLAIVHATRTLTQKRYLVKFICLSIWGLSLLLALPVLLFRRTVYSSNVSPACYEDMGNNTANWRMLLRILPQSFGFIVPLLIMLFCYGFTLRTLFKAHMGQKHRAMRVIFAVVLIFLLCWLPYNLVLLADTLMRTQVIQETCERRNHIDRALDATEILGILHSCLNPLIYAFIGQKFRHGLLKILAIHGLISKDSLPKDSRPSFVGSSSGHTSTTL
# [2] = Metabolic stability in human liver microsome after 30 min at 37 degreeC; assay type: ADME; details: liver microsomes, read-out: Stability
# Method in brief: (§1)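 Liver microsomes (human or rat) incubated with compound at 1 µM final for 30 min at 37 °C in 100 mM potassium phosphate pH 7.4 with 1 mM β-NADPH; reported as percent parent remaining; means ± SD of two or more measurements.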
# [3] = Permeability across Caco-2 cell membrane; assay type: ADME, cell-based; details: human
# Method in brief: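 Caco-2 monolayers in a commercial HTS Caco-2 system run per kit instructions; apicalto-basolateral apparent permeability (nm/s), binned as low or high predicted absorption; means ± SD of two or more measurements.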
# [4] = Metabolic stability in rat liver microsome after 30 min at 37 degreeC; assay type: ADME; details: liver microsomes, read-out: Stability; method in brief: as §1
Structure (SMILES),IC50 [1] [nM],further results
CN(c1ccccc1O)c1c(Nc2ccccc2)c(=O)c1=O,28600,–
O=c1c(O)c(Nc2ccc([N+](=O)[O-])cc2)/c1=N/c1ccccc1,8600,–
CN(C)C(=O)c1cccc(/N=c2\c(O)c(O)\c2=N/C(C)(C)C)c1O,14,–
CN(C)C(=O)c1cccc(/N=c2\c(O)c(O)\c2=N/CCc2ccccc2)c1O,926,–
CN(C)C(=O)c1cccc(/N=c2\c(O)c(O)\c2=N/c2ccccc2)c1O,2,remaining at 0.5 h [2]: 64%; Papp [3]: 2.4 ×10⁻⁶ cm/s; remaining at 0.5 h [4]: 67%
CN(C)C(=O)c1cccc(/N=c2\c(O)c(O)\c2=N/Cc2ccco2)c1O,41,–
CN(C)C(=O)c1cccc(/N=c2\c(O)c(O)\c2=N/C2CCCCC2)c1O,10,–
CCNC(=O)c1cccc(/N=c2\c(O)c(O)\c2=N/c2ccccc2)c1O,65,–
CCC(CC)/N=c1\c(O)c(O)\c1=N/c1cccc(C(=O)N(C)C)c1O,–,remaining at 0.5 h [2]: 82%; Papp [3]: 12 ×10⁻⁶ cm/s; remaining at 0.5 h [4]: 75%
CN(C)C(=O)c1cccc(/N=c2\c(O)c(O)\c2=N/C2CCCC2)c1O,8,remaining at 0.5 h [2]: 72%; Papp [3]: 10.1 ×10⁻⁶ cm/s; remaining at 0.5 h [4]: 56%
CC(C)/N=c1\c(O)c(O)\c1=N/c1cccc(C(=O)N(C)C)c1O,10,–
CNC(=O)c1cccc(/N=c2\c(O)c(O)\c2=N/c2ccccc2)c1O,22,–
COC(=O)c1cccc(/N=c2\c(O)c(O)\c2=N/c2ccccc2)c1O,53,–
O=C(NCc1ccccc1)c1cccc(Nc2c(O)c(=O)/c2=N\c2ccccc2)c1O,139,–

# Further lines, with some results ahead:
IC50 [1] [nM],Structure (SMILES),further results
56,O=c1c(O)c(Nc2cc([N+](=O)[O-])ccc2O)/c1=N/c1ccccc1,–
3,N#Cc1ccc(Nc2c(O)c(=O)/c2=N\c2ccccc2)c(O)c1,–
1000,O=C(O)c1cccc(/N=c2\c(O)c(O)\c2=N/c2ccccc2)c1O,–
548,CN(C)C(=O)c1cccc(/N=c2\c(O)c(O)\c2=N/[C@@H]2CCc3ccccc32)c1O,–
34,NC(=O)c1cccc(/N=c2\c(O)c(O)\c2=N/c2ccccc2)c1O,–
7200,CN(C)C(=O)c1cccc(/N=c2/c(N(C)c3ccccc3)c(O)c2=O)c1O,–
74,N#Cc1ccc(O)c(Nc2c(O)c(=O)/c2=N\c2ccccc2)c1,–
3100,O=C(O)c1ccc(/N=c2\c(O)c(O)\c2=N/c2ccccc2)c(O)c1,–
36,O=c1c(O)c(Nc2ccc([N+](=O)[O-])cc2O)/c1=N/c1ccccc1,–
2,CN(C)C(=O)c1cc(Cl)cc(/N=c2\c(O)c(O)\c2=N/c2ccccc2)c1O,–
476,O=c1c(O)c(Nc2ccccc2)/c1=N/c1ccccc1O,–
171,CN(C)C(=O)c1cccc(/N=c2\c(O)c(O)\c2=N/C2CCOCC2)c1O,–
